Source: ChEMBL document CHEMBL3227926, “2-Mercaptoacetamidines as gastric antisecretory agents” (J Med Chem, 1979)

Legend:
Canis familiaris [1] = assay: Inhibition of gastrin tetrapeptide-induced gastric secretion in beagle dog at 16 mg/kg administered directly into stomach via gastric cannula measured after 2 hrs of stimulation; type: functional; details: Canis lupus familiaris
Procedure, shortened: (§1)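 Conscious female beagles (5-9 kg) with chronic gastric fistula. Dose in 50 mL 1% methylcellulose was put into the stomach via the cannula 1 h before gastrin tetrapeptide 64 µg/kg sc (from 640 µg/mL in 30% Me2SO); controls got vehicle. Juice was collected for 2 h. Volume was measured, titratable acid obtained by titration to pH 7 with 0.01 N NaOH, and total acid taken as volume × concentration.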

Canis familiaris [2] = assay: Toxicity in beagle dog assessed as gastric bleeding administered directly into stomach via gastric cannula; type: organism-based, Canis lupus familiaris; details: in vivo, other
Canis familiaris [3] = assay: Inhibition of gastrin tetrapeptide-induced gastric secretion in beagle dog at 8 mg/kg administered directly into stomach via gastric cannula measured after 2 hrs of stimulation; type: functional; details: Canis lupus familiaris; procedure, shortened: as §1
Canis familiaris [4] = assay: Toxicity in beagle dog assessed as emesis administered directly into stomach via gastric cannula; type: organism-based, Canis lupus familiaris; details: in vivo, other
Canis familiaris [5] = assay: Toxicity in beagle dog assessed as tachycardia administered directly into stomach via gastric cannula; type: organism-based, Canis lupus familiaris; details: in vivo, other
Canis familiaris [6] = assay: Inhibition of histamine-induced gastric secretion in beagle dog assessed as total acid output at 32 mg/kg administered directly into stomach via gastric cannula measured after 2 hrs of stimulation; type: functional; details: Canis lupus familiaris
Procedure, shortened: (§2)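 Fistulated conscious female beagles (5-9 kg) got the dose intragastrically via cannula in 50 mL 1% methylcellulose, with vehicle controls. Histamine 64 µg base/kg sc (diphosphate in saline) was given 1 h later. Output over 2 h was assessed as volume, titratable acid (titration to pH 7, 0.01 N NaOH) and total acid output (volume × concentration).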

Canis familiaris [7] = assay: Inhibition of gastrin tetrapeptide-induced gastric secretion in beagle dog assessed as total acid output at 8 mg/kg administered directly into stomach via gastric cannula measured after 2 hrs of stimulation; type: functional; details: Canis lupus familiaris; procedure, shortened: as §1
Canis familiaris [8] = assay: Inhibition of histamine-induced gastric secretion in beagle dog assessed as titratable acid at 32 mg/kg administered directly into stomach via gastric cannula measured after 2 hrs of stimulation; type: functional; details: Canis lupus familiaris; procedure, shortened: as §2
Canis familiaris [9] = assay: Inhibition of histamine-induced gastric secretion in beagle dog assessed as volume at 32 mg/kg administered directly into stomach via gastric cannula measured after 2 hrs of stimulation; type: functional; details: Canis lupus familiaris; procedure, shortened: as §2
Canis familiaris [10] = assay: Inhibition of 2-deoxy-D-glucose-induced gastric secretion in beagle dog assessed as titratable acid at 8 mg/kg administered directly into stomach via gastric cannula measured after 2 hrs of stimulation; type: functional; details: Canis lupus familiaris
Procedure, shortened: (§3)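 Female beagles (5-9 kg), nonanesthetized, with chronic gastric fistula. Test agent was given in 50 mL 1% methylcellulose through the gastric cannula, with vehicle controls, 1 h before 2-deoxy-D-glucose 200 mg/kg sc in saline. The 2 h collection was measured for volume and for acid by titration to pH 7 with 0.01 N NaOH; total acid was calculated as volume × concentration.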

Canis familiaris [11] = assay: Inhibition of gastrin tetrapeptide-induced gastric secretion in beagle dog assessed as total acid output at 16 mg/kg administered directly into stomach via gastric cannula measured after 2 hrs of stimulation; type: functional; details: Canis lupus familiaris; procedure, shortened: as §1
Canis familiaris [12] = assay: Inhibition of 2-deoxy-D-glucose-induced gastric secretion in beagle dog assessed as titratable acid at 16 mg/kg administered directly into stomach via gastric cannula measured after 2 hrs of stimulation; type: functional; details: Canis lupus familiaris; procedure, shortened: as §3
Canis familiaris [13] = assay: Inhibition of gastrin tetrapeptide-induced gastric secretion in beagle dog assessed as volume at 8 mg/kg administered directly into stomach via gastric cannula measured after 2 hrs of stimulation; type: functional; details: Canis lupus familiaris; procedure, shortened: as §1
Canis familiaris [14] = assay: Inhibition of gastrin tetrapeptide-induced gastric secretion in beagle dog assessed as titratable acid at 16 mg/kg administered directly into stomach via gastric cannula measured after 2 hrs of stimulation; type: functional; details: Canis lupus familiaris; procedure, shortened: as §1
Canis familiaris [15] = assay: Inhibition of 2-deoxy-D-glucose-induced gastric secretion in beagle dog assessed as volume at 16 mg/kg administered directly into stomach via gastric cannula measured after 2 hrs of stimulation; type: functional; details: Canis lupus familiaris; procedure, shortened: as §3
Canis familiaris [16] = assay: Inhibition of gastrin tetrapeptide-induced gastric secretion in beagle dog assessed as volume at 16 mg/kg administered directly into stomach via gastric cannula measured after 2 hrs of stimulation; type: functional; details: Canis lupus familiaris; procedure, shortened: as §1
Canis familiaris [17] = assay: Inhibition of gastrin tetrapeptide-induced gastric secretion in beagle dog assessed as titratable acid at 8 mg/kg administered directly into stomach via gastric cannula measured after 2 hrs of stimulation; type: functional; details: Canis lupus familiaris; procedure, shortened: as §1
Canis familiaris [18] = assay: Inhibition of 2-deoxy-D-glucose-induced gastric secretion in beagle dog assessed as total acid output at 16 mg/kg administered directly into stomach via gastric cannula measured after 2 hrs of stimulation; type: functional; details: Canis lupus familiaris; procedure, shortened: as §3
Canis familiaris [19] = assay: Inhibition of 2-deoxy-D-glucose-induced gastric secretion in beagle dog assessed as total acid output at 8 mg/kg administered directly into stomach via gastric cannula measured after 2 hrs of stimulation; type: functional; details: Canis lupus familiaris; procedure, shortened: as §3
Canis familiaris [20] = assay: Inhibition of 2-deoxy-D-glucose-induced gastric secretion in beagle dog assessed as volume at 8 mg/kg administered directly into stomach via gastric cannula measured after 2 hrs of stimulation; type: functional; details: Canis lupus familiaris; procedure, shortened: as §3
Canis familiaris [21] = assay: Inhibition of gastrin tetrapeptide-induced gastric secretion in beagle dog at 4 mg/kg administered directly into stomach via gastric cannula measured after 2 hrs of stimulation; type: functional; details: Canis lupus familiaris; procedure, shortened: as §1
Canis familiaris [22] = assay: Inhibition of gastrin tetrapeptide-induced gastric secretion in beagle dog at 2 mg/kg administered directly into stomach via gastric cannula measured after 2 hrs of stimulation; type: functional; details: Canis lupus familiaris; procedure, shortened: as §1
Canis familiaris [23] = assay: Inhibition of gastrin tetrapeptide-induced gastric secretion in beagle dog at 32 mg/kg administered directly into stomach via gastric cannula measured after 2 hrs of stimulation; type: functional; details: Canis lupus familiaris; procedure, shortened: as §1

Structure (SMILES) | inhibition in vivo at 16 mg/kg (Canis familiaris [1]) | Activity (Canis familiaris [2]) | inhibition in vivo at 8 mg/kg (Canis familiaris [3]) | Activity (Canis familiaris [4]) | Activity (Canis familiaris [5]) | inhibition in vivo at 4 mg/kg (Canis familiaris [21]) | also measured
Cl.N=C(CSSCC(=N)NCC12CC3CC(CC(C3)C1)C2)NCC12CC3CC(CC(C3)C1)C2 | 80% | Toxic | 62% | Toxic | Toxic | – | –
Cl.N=C(CS)N1CCOCC1 | 23% | Toxic | 2% | Toxic | Toxic | – | –
Cl.N=C(CS)NCC12CC3CC(CC(C3)C1)C2 | 74% | Toxic | 47% | Toxic | Toxic | – | inhibition in vivo at 32 mg/kg (Canis familiaris [6]): 55%; inhibition in vivo at 8 mg/kg (Canis familiaris [7]): 8%; inhibition in vivo at 32 mg/kg (Canis familiaris [8]): 40%; inhibition in vivo at 32 mg/kg (Canis familiaris [9]): 36%; inhibition in vivo at 8 mg/kg (Canis familiaris [10]): 18%; inhibition in vivo at 16 mg/kg (Canis familiaris [11]): 83%; inhibition in vivo at 16 mg/kg (Canis familiaris [12]): 85%; inhibition in vivo at 8 mg/kg (Canis familiaris [13]): 7%; inhibition in vivo at 16 mg/kg (Canis familiaris [14]): 91%; inhibition in vivo at 16 mg/kg (Canis familiaris [15]): 79%; inhibition in vivo at 16 mg/kg (Canis familiaris [16]): 74%; inhibition in vivo at 8 mg/kg (Canis familiaris [17]): 0%; inhibition in vivo at 16 mg/kg (Canis familiaris [18]): 97%; inhibition in vivo at 8 mg/kg (Canis familiaris [19]): 42%; inhibition in vivo at 8 mg/kg (Canis familiaris [20]): 31%
Cl.N=C(CS)NCCC12CC3CC(CC(C3)C1)C2 | 100% | Toxic | 61% | Toxic | Toxic | 0% | –
Cl.N=C(CS)NCCCC12CC3CC(CC(C3)C1)C2 | – | Toxic | 81% | Toxic | Toxic | 36% | –
Cl.N=C(CS)NCCCCC12CC3CC(CC(C3)C1)C2 | – | Toxic | 67% | Toxic | Toxic | 0% | –
CCNC(=N)CS.Cl | – | Toxic | – | Toxic | Toxic | 90% | inhibition in vivo at 2 mg/kg (Canis familiaris [22]): 27%
CC(C)(C)CNC(=N)CS.Cl | – | Toxic | 95% | Toxic | Toxic | 25% | –
Cl.N=C(CS)NCC12CCC(CC1)C2 | – | Toxic | 91% | Toxic | Toxic | 0% | –
Cl.N=C(CS)NCC12CCC(CC1)CC2 | – | Toxic | 87% | Toxic | Toxic | 48% | –
Cl.N=C(CS)NCC12CCCC(CC1)C2 (centres undefined) | – | Toxic | 95% | Toxic | Toxic | 0% | –
Cl.N=C(CS)NCC12CCCC(CCC1)C2 | 23% | Toxic | 67% | Toxic | Toxic | – | –
Cl.N=C(CS)NCc1ccccc1 | – | Toxic | 83% | Toxic | Toxic | 29% | –
Cl.N=C(CS)NCC(c1ccccc1)c1ccccc1 | 60% | Toxic | 0% | Toxic | Toxic | – | –
Cl.N=C(CS)NC1CCCC1 | – | Toxic | 100% | Toxic | Toxic | 63% | –
Cl.N=C(CS)NC1CCCCC1 | – | Toxic | 79% | Toxic | Toxic | 37% | –
Cl.N=C(CS)NC1CCc2ccccc21 (centres undefined) | 85% | Toxic | 20% | Toxic | Toxic | – | –
Cl.N=C(CS)Nc1cccc(Cl)c1 | 16% | Toxic | – | Toxic | Toxic | – | inhibition in vivo at 32 mg/kg (Canis familiaris [23]): 61%
CN(C)C(=N)CS.Cl | – | Toxic | 62% | Toxic | Toxic | 0% | –
Cl.SCC1=NCCN1 | – | Toxic | – | Toxic | Toxic | – | inhibition in vivo at 2 mg/kg (Canis familiaris [22]): 100%
CC(S)C(=N)NCC(C)(C)C.Cl (centres undefined) | 28% | Toxic | 0% | Toxic | Toxic | – | –
Cl.N=C(CCS)NCc1ccccc1 | 18% | Toxic | – | Toxic | Toxic | – | inhibition in vivo at 32 mg/kg (Canis familiaris [23]): 42%
Cl.N=C(CSSCC(=N)NCc1ccccc1)NCc1ccccc1 | – | Toxic | – | Toxic | Toxic | 84% | –
CC(C)(C)CNC(=N)CCSSCCC(=N)NCC(C)(C)C.Cl | 75% | Toxic | 21% | Toxic | Toxic | – | –
CC(C)(C)CNC(=N)CO.Cl | 61% | Toxic | 22% | Toxic | Toxic | – | –
